# Measurements of several laboratories.
# Compare with care: the assays were run in different laboratories.
# Read-out: cell growth or viability
Compound,cell line,test,conditions,measurement,result
CC(=O)c1nn(-c2ccc(C)cc2)/c(=N/N=C(\C)c2ccc(NC(=O)c3ccccc3)cc2)s1,MCF7,MTT,0.625 µM,viability,4.79%
O=C(Nc1ccccc1)Nc1ccc(Oc2nnc(-c3ccc(Cl)cc3)c3ccccc23)cc1,MCF7,MTT,"10 µM, 24 h",viability,5.36%
Cc1c(C(=O)O)ccc2c3n(nc12)[C@@H]1[C@H](C3)N(CC2CC2)[C@@]2(C(=O)Nc3cc(Cl)ccc32)[C@H]1c1cccc(Cl)c1F,SJSA-1,ATP luminescence,,IC50,12 nM
COc1ccc(COC[C@@](O)(CNCc2ccc(F)cc2)[C@@H]2CC[C@@H](C)C[C@H]2OCc2ccc(OC)cc2)cc1,MCF7,MTT,"30 µM, 72 h",inhibition,101%
CC(=NNC(=O)c1ccccc1Cl)c1ccc(Nc2nnc(-c3ccc(Cl)cc3)c3ccccc23)cc1,MCF7,MTT,0.625 µM,cell death,0.177%
C[C@@H]1CC[C@@H]([C@](O)(CNCc2cccc3ccccc23)COCc2ccccc2)[C@H](OCc2ccccc2)C1,MCF7,MTT,"10 µM, 72 h",inhibition,81.1%
C=CC(=O)NC1CCN(c2ncc3ncnc(Nc4ccc(Oc5ccc6c(c5)ncn6C)c(C)c4)c3n2)CC1,SW-620,,,EC50,82.4 nM
CC(=O)Nc1ccc(Oc2nnc(-c3ccc(Cl)cc3)c3ccccc23)cc1,MCF7,MTT,1.25 µM,cell death,93.9%
CCOC(=O)c1nn(-c2cccc(Cl)c2)/c(=N/N=C(\C)c2ccc(NC(=O)c3ccc(Cl)cc3)cc2)s1,MCF7,MTT,1.25 µM,viability,3.36%
C=C(C)[C@@H]1CC[C@@H](C)C[C@H]1OCc1ccccc1,MCF7,MTT,"30 µM, 72 h",inhibition,31.6%
CCOC(=O)c1nn(-c2cccc(Cl)c2)/c(=N/N=C(\C)c2ccc(NC(=O)c3ccccc3)cc2)s1,MCF7,MTT,0.625 µM,viability,2.63%
C[C@@H]1CC[C@@H]([C@](C)(O)CNCc2ccccc2F)[C@H](OCc2ccccc2)C1,MCF7,MTT,"10 µM, 72 h",inhibition,39%
CC(=NNC(=O)c1ccccc1Br)c1ccc(Nc2nnc(-c3ccc(Cl)cc3)c3ccccc23)cc1,MCF7,MTT,5 µM,cell death,93.8%
COc1ccc(CNC[C@@](C)(O)[C@@H]2CC[C@@H](C)C[C@H]2OCc2ccccc2)cc1,MCF7,MTT,"30 µM, 72 h",inhibition,97%
O=C(Nc1ccc(Oc2nnc(-c3ccc(Cl)cc3)c3ccccc23)cc1)c1cccc([N+](=O)[O-])c1,MCF7,MTT,10 µM,cell death,92%
